According to ChEMBL document CHEMBL2169815, “Synthesis and structure-activity relationships of lapacho analogues. 1. Suppression of human keratinocyte hyperproliferation by 2-substituted naphtho[2,3-b]furan-4,9-diones, activation by enzymatic one- and two-electron reduction, and intracellular generation of superoxide” (J Med Chem, 2012):

system: HaCaT; test: Induction of superoxide generation in human HaCaT cells at 5 micomol/L after 18 hrs by flow cytometry (reference value: 367.5 +/- 80.1 ); type: functional
In short: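 HaCaT cells grown 24 h at 37 °C in DMEM with 10% FBS, then given compound at 5 μM for 18 h (0.1% DMSO final). DHE loaded for 30 min in the dark. Cells trypsinized and 2-OH-E⁺ fluorescence measured by flow cytometry (FL2, 550–600 nm) on 10000 live cells, dead cells gated out. Mean fluorescence intensity, mean ± SD, N = 3. DMSO-only control.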

Structure (SMILES)	Flu intensity
Cc1cc2c(o1)C(=O)c1ccccc1C2=O	420.2
CC1=CC(=O)c2ccccc2C1=O [MENADIONE]	431.9
O=C1c2ccccc2C(=O)c2occc21	452.5
CC(=O)c1cc2c(o1)C(=O)c1ccccc1C2=O [NAPABUCASIN]	725.5
CCc1noc(-c2cc3c(o2)C(=O)c2ccccc2C3=O)n1	1287

target: T1, NADPH--cytochrome P450 reductase (Homo sapiens, UniProt P16435); test: Activity of human recombinant cytochrome P450 reductase assessed as rate of superoxide generation measuring SOD-inhibitable reduction of succinoylated cytochrome c per 2 mU enzyme at 100 umol/ml by spectrophotometry in presence of catalase and DTPA (reference value: 0.2 +/- 0.1 micomol/L/min)
T1 sequence (P16435 whole entry): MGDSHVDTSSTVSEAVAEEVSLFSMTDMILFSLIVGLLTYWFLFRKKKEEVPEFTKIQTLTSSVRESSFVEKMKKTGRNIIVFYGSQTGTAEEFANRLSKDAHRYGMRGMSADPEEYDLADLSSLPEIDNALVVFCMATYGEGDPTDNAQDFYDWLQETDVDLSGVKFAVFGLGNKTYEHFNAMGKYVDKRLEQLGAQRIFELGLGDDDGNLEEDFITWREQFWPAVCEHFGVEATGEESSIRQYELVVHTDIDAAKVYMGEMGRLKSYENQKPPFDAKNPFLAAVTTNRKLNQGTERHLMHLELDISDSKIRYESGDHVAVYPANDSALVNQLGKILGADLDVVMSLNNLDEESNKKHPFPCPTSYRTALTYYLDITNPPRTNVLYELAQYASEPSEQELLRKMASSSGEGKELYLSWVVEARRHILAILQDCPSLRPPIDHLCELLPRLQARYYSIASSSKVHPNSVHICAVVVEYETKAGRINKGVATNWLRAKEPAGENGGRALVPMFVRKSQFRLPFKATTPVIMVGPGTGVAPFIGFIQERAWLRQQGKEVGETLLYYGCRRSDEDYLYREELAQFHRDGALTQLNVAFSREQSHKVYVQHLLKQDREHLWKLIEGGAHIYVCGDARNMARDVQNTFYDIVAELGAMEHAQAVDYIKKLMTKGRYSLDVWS

Structure (SMILES)	Activity [µmol/L/min]
Cc1cc2c(o1)C(=O)c1ccccc1C2=O	1.2
CC1=CC(=O)c2ccccc2C1=O [MENADIONE]	2.1
O=C1c2ccccc2C(=O)c2occc21	2.2
CC(=O)c1cc2c(o1)C(=O)c1ccccc1C2=O [NAPABUCASIN]	3
CCc1noc(-c2cc3c(o2)C(=O)c2ccccc2C3=O)n1	1.8

system: HaCaT; test: Induction of superoxide generation in human HaCaT cells at 50 uM after 30 min by flow cytometry (reference value: 7.1 +/- 5.2 ); type: functional

Structure (SMILES)	Flu intensity
Cc1cc2c(o1)C(=O)c1ccccc1C2=O	6.4
CC1=CC(=O)c2ccccc2C1=O [MENADIONE]	44
O=C1c2ccccc2C(=O)c2occc21	13
CC(=O)c1cc2c(o1)C(=O)c1ccccc1C2=O [NAPABUCASIN]	20.5
CCc1noc(-c2cc3c(o2)C(=O)c2ccccc2C3=O)n1	17

target: NQO1 protein (Homo sapiens) (UniProt Q3B792); test: Activity of human recombinant NQO-1 assessed as rate of superoxide generation measuring SOD-inhibitable reduction of succinoylated cytochrome c per unit enzyme at 25 umol/ml by spectrophotometry in presence of catalase and DTPA (reference value: 0.2 +/- 0.1 micomol/L/min)
Sequence (Q3B792 as listed by the source): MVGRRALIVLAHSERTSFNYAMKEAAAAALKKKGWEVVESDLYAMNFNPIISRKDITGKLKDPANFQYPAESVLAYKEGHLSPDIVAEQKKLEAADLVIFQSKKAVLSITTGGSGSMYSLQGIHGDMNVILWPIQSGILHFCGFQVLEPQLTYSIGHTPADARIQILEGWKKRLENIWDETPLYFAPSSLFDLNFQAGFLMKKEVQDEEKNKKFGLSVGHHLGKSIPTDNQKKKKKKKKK

Structure (SMILES)	Activity [µmol/L/min]
Cc1cc2c(o1)C(=O)c1ccccc1C2=O	0.2
CC1=CC(=O)c2ccccc2C1=O [MENADIONE]	1
O=C1c2ccccc2C(=O)c2occc21	0.4
CC(=O)c1cc2c(o1)C(=O)c1ccccc1C2=O [NAPABUCASIN]	1.4
CCc1noc(-c2cc3c(o2)C(=O)c2ccccc2C3=O)n1	1.9

system: HaCaT; test: Activity in dicoumarol-treated human HaCaT cells assessed as superoxide generation by flow cytometry (reference value: 407.59 +/- 68.7 ); type: functional

Structure (SMILES)	Flu intensity
Cc1cc2c(o1)C(=O)c1ccccc1C2=O	830.9
CC1=CC(=O)c2ccccc2C1=O [MENADIONE]	457.2
O=C1c2ccccc2C(=O)c2occc21	601.1
CC(=O)c1cc2c(o1)C(=O)c1ccccc1C2=O [NAPABUCASIN]	741.4
CCc1noc(-c2cc3c(o2)C(=O)c2ccccc2C3=O)n1	1279

system: HaCaT; test: Cytotoxicity against human HaCaT cells assessed as LDH release at 2 uM after 4 hrs by UV method; type: cell-based
In short: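 HaCaT cells were given compound at 2 μM for 4 h at 37 °C. Extracellular LDH in the supernatant was read by the UV method with pyruvate and NADH and reported as mU/mL. Vehicle control was 0.2% DMSO in medium; Brij 35 plus ultrasound was the positive control. N = 3.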

Structure (SMILES)	Activity [mU/ml]
CCN(CC)C(=O)c1cc2c(o1)C(=O)c1ccccc1C2=O	226
CC(=O)Oc1c2ccccc2c(OC(C)=O)c2oc(C(=O)c3ccccc3)cc12	193
O=C(c1cccnc1)c1cc2c(o1)C(=O)c1ccccc1C2=O	202
CCC(=O)c1cc2c(o1)C(=O)c1ccccc1C2=O	270
O=C1c2ccccc2C(=O)c2oc(-c3nnn[nH]3)cc21	380
CCOC(=O)C(=Cc1cc2c(o1)C(=O)c1ccccc1C2=O)C(=O)OCC	186
CC1(C)CCC2=C(O1)c1ccccc1C(=O)C2=O [LAPACHONE]	268
COC(=O)c1cc2c(o1)C(=O)c1ccccc1C2=O	190
O=C1c2c(O)cccc2Cc2cccc(O)c21 [ANTHRALIN]	239
O=C(c1cc2c(o1)C(=O)c1ccccc1C2=O)c1cccs1	169
O=C(c1ccco1)c1cc2c(o1)C(=O)c1ccccc1C2=O	167
CCOC(=O)c1cc2c(o1)C(=O)c1ccccc1C2=O	187
CCC(=O)c1cc2c(OC(C)=O)c3ccccc3c(OC(C)=O)c2o1	185
CC(=O)c1cc2c(o1)C(=O)c1ccccc1C2=O [NAPABUCASIN]	255
CCc1noc(-c2cc3c(o2)C(=O)c2ccccc2C3=O)n1	157
N#Cc1cc2c(o1)C(=O)c1ccccc1C2=O	181
O=Cc1cc2c(o1)C(=O)c1ccccc1C2=O	186
O=C(c1ccccc1)c1cc2c(o1)C(=O)c1ccccc1C2=O	318

system: HaCaT; test: Antihyperproliferative activity against human HaCaT cells after 48 hrs by phase contrast microscopy; type: functional, cell-based
In short: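 HaCaT keratinocytes were exposed for 48 h, then dispersed cells were counted under phase contrast. Inhibition was (1 − test/control) × 100, with test N = 3 and control N = 6–8, checked by Student's t test (P < 0.05). IC50 came from nonlinear regression.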

Structure (SMILES)	IC50 [nM]
CCN(CC)C(=O)c1cc2c(o1)C(=O)c1ccccc1C2=O	240
CC(=O)Oc1c2ccccc2c(OC(C)=O)c2oc(C(=O)c3ccccc3)cc12	920
O=C(O)/C=C/c1cc2c(o1)C(=O)c1ccccc1C2=O	> 30000
O=C(c1cccnc1)c1cc2c(o1)C(=O)c1ccccc1C2=O	370
O=C1c2ccccc2C(=O)c2oc(/C=N/O)cc21	2340
CCC(=O)c1cc2c(o1)C(=O)c1ccccc1C2=O	630
Cc1cc2c(o1)C(=O)c1ccccc1C2=O	7540
O=C(O)c1cc2c(o1)C(=O)c1ccccc1C2=O	> 30000
O=C1c2ccccc2C(=O)c2oc(-c3nnn[nH]3)cc21	> 30000
CCOC(=O)C(=Cc1cc2c(o1)C(=O)c1ccccc1C2=O)C(=O)OCC	1110
CC1(C)CCC2=C(O1)c1ccccc1C(=O)C2=O [LAPACHONE]	900
COC(=O)c1cc2c(o1)C(=O)c1ccccc1C2=O	920
COc1c2ccccc2c(OC)c2oc(C(=O)c3ccccc3)cc12	> 30000
O=C(OCc1ccccc1)c1cc2c(o1)C(=O)c1ccccc1C2=O	> 30000
CC(C)COC(=O)c1cc2c(o1)C(=O)c1ccccc1C2=O	2860
O=C(c1cc2c(o1)C(=O)c1ccccc1C2=O)c1cccs1	670
O=C(c1ccco1)c1cc2c(o1)C(=O)c1ccccc1C2=O	550
CC1=CC(=O)c2ccccc2C1=O [MENADIONE]	15800
CCOC(=O)c1cc2c(o1)C(=O)c1ccccc1C2=O	610

Structure (SMILES)	IC50 [nM]
O=C(Oc1ccccc1)c1cc2c(o1)C(=O)c1ccccc1C2=O	> 30000
O=C1c2ccccc2C(=O)c2occc21	3850
CCC(=O)c1cc2c(OC(C)=O)c3ccccc3c(OC(C)=O)c2o1	800
CC(C)C(=O)c1cc2c(o1)C(=O)c1ccccc1C2=O	440
O=C1c2ccccc2C(=O)c2oc(/C=C/c3ccccc3)cc21	> 30000
CCC(=O)c1cc2c(OC)c3ccccc3c(OC)c2o1	> 30000
O=C(OCc1cccs1)c1cc2c(o1)C(=O)c1ccccc1C2=O	14300
O=C(OC1CCCCC1)c1cc2c(o1)C(=O)c1ccccc1C2=O	2930
O=C(OCc1ccco1)c1cc2c(o1)C(=O)c1ccccc1C2=O	8230
CCCOC(=O)c1cc2c(o1)C(=O)c1ccccc1C2=O	1320
CC(C)OC(=O)c1cc2c(o1)C(=O)c1ccccc1C2=O	990
CCc1noc(-c2cc3c(o2)C(=O)c2ccccc2C3=O)n1	170
O=C1c2ccccc2C(=O)c2oc([N+](=O)[O-])cc21	2000
N#Cc1cc2c(o1)C(=O)c1ccccc1C2=O	890
N#Cc1ccc(/C=C/c2cc3c(o2)C(=O)c2ccccc2C3=O)cc1	7730
O=Cc1cc2c(o1)C(=O)c1ccccc1C2=O	2760
CCc1cc2c(o1)C(=O)c1ccccc1C2=O	12200
CCOC(=O)/C=C/c1cc2c(o1)C(=O)c1ccccc1C2=O	2510
O=C(c1ccccc1)c1cc2c(o1)C(=O)c1ccccc1C2=O	720

system: HaCaT; test: Ratio of compound IC50 to beta-lapachone IC50 for human HaCaT cells; type: functional

Structure (SMILES)	Ratio IC50
CCc1noc(-c2cc3c(o2)C(=O)c2ccccc2C3=O)n1	5

system: HaCaT; test: Ratio of compound IC50 to anthralin IC50 for human HaCaT cells; type: functional

Structure (SMILES)	Ratio IC50
CCc1noc(-c2cc3c(o2)C(=O)c2ccccc2C3=O)n1	4
